Entries after “also recorded” stand apart in the source; their conditions may differ.
Legend:
[1] = tested on: untransfected HEK293 cells; test: fura-2 assay of [Ca2+]i in untransfected HEK293 cells; assay type: cell-based, human; conditions: DG2 0.1–10 μM; ADP 20 μM positive control
Outline: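 Trypsinized HEK293 cells plated on rat tail collagen-coated 96-well plates and loaded with fura-2 AM. Read in kinetic mode on a fluorescence plate reader. Test solutions added by automated pipetting at 100 s. Data sampled at 6 s intervals over 300 s. Read-out: percent change in 340/380 ratio after baseline subtraction. Each experiment repeated at least three times.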

[2] = molecular target: T1, CCK2i4svR (Homo sapiens, UniProt P32239); assay type: binding; conditions: read-out: IC50, displacement of [125I][I-Tyr12,Leu15]gastrin; HEK293-CCK2i4svR cell membranes, 60 min at 22 °C, mean ± SD, n = 3
T1 sequence (P32239 1-516 isoform P32239-2): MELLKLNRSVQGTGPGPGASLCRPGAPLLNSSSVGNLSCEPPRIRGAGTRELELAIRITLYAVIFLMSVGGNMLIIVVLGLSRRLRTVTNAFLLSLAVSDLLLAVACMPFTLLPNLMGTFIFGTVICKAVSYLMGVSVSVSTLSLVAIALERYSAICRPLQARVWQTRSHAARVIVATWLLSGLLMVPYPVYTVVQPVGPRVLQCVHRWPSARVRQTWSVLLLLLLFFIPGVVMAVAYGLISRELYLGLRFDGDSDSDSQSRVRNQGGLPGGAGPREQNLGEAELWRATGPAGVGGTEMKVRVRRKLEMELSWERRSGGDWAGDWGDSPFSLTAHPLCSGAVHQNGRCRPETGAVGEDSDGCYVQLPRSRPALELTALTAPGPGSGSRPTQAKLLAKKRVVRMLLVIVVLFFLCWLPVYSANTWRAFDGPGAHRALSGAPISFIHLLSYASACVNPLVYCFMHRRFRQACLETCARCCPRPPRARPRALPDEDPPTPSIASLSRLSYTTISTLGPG
Outline: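 Parent nonpeptidic antagonist served as reference. Stopped with ice-cold 10 mM HEPES pH 7.4/150 mM NaCl, then rapid GF/B glass-fibre filtration and gamma counting. IC50 by one-site nonlinear regression; mean ± SD, three experiments in triplicate.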

**Q.** `Nc1ncnc2c1ncn2[C@@H]1O[C@H](COP(=O)(O)OP(=O)(O)O)[C@@H](O)[C@H]1O` [ADP] was tested. Which “agonist action on [Ca2+]i in untransfected HEK293 cells” value [1] did it give?
**A.** did respond; also recorded: does exert an agonist action

**Q.** How did the IC50 [2] turn out when `CC(C)(C)C(=O)CN1C(=O)[C@H](NC(=O)Nc2cccc(C(=O)O)c2)CN(C2CCCCC2)c2ccccc21` [Z-360, 3-[[[[(3R)-5-cyclohexyl-1-(3,3-dimethyl-2-ox-obutyl)-2,3,4,5-tetrahydro-2-oxo-1H-1,5-benzodiazepin-3-yl]-amino]carbonyl]amino]benzoic acid] was run?
**A.** 1.57 ± 0.14 nM

Reference: publication PMC7429258 (Molecular pharmaceutics, 2020)
